Results reported in ChEMBL document CHEMBL1782044, “Aspartic vinyl sulfones: inhibitors of a caspase-3-dependent pathway” (Eur J Med Chem, 2011).
Calls of active or inactive are those of the source. No cut-off for these calls is given here.

Key:
Saccharomyces cerevisiae [1] = assay: Growth stimulation in Saccharomyces cerevisiae CG379 transformed with empty vector at 5 to 100 uM after 2 days; format: organism-based; settings: in vivo, 48 h
Caspase-3 (Homo sapiens) = biological target: T1, Caspase-3 (Homo sapiens) (UniProt P42574); assay: Inhibition of human recombinant caspase-3 assessed as fluorescent 7-amido-4-methylcoumarin release using Ac-DEVD-AMC as peptide substrate at <200 uM by fluorometric assay
T1 sequence (whole entry): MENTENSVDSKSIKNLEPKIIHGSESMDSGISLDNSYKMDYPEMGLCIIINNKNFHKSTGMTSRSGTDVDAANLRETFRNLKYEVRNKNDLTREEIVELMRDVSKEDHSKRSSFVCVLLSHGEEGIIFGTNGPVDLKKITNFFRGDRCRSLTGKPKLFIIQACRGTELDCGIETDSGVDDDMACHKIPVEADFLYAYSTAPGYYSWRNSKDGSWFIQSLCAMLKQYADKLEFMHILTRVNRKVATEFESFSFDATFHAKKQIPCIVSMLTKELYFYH
Method in brief: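 Recombinant human caspase-3 (stock 10 U/ml in assay buffer) mixed with inhibitor at various concentrations. Reaction started with AMC substrate at 200 (final). Buffer was 20 mM HEPES, 2 mM EDTA, 0.1% CHAPS, 5 mM DTT, pH 7.4. AMC release followed continuously at 37 °C by fluorescence, excitation 360 nm and emission 460 nm. IC50 determined.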

Saccharomyces cerevisiae [2] = assay: Growth stimulation in Saccharomyces cerevisiae CG379 transformed with empty vector at 5 to 50 uM after 2 days; format: organism-based; settings: in vivo, 48 h

| Activity (Saccharomyces cerevisiae [1]) | inhibition (Caspase-3 (Homo sapiens)) | SMILES | other results |
| --- | --- | --- | --- |
| -7% |  | CC(C)[C@H](NC(=O)OCC1c2ccccc2-c2ccccc21)C(=O)N[C@H](/C=C/S(C)(=O)=O)CC(=O)O |  |
| 1.3% |  | CC(C)[C@H](NC(=O)OCC1c2ccccc2-c2ccccc21)C(=O)N[C@H](/C=C/S(=O)(=O)c1ccccc1)CC(=O)O |  |
|  | inactive | C[C@H](NC(=O)OCC1c2ccccc2-c2ccccc21)C(=O)N[C@H](/C=C/S(C)(=O)=O)CC(=O)O |  |
|  | inactive | CC[C@H](C)[C@H](NC(=O)OCC1c2ccccc2-c2ccccc21)C(=O)N[C@H](/C=C/S(C)(=O)=O)CC(=O)O |  |
| 1.7% |  | CS(=O)(=O)/C=C/[C@H](CC(=O)O)NC(=O)OCC1c2ccccc2-c2ccccc21 |  |
|  | inactive | C[C@H](NC(=O)OCC1c2ccccc2-c2ccccc21)C(=O)N[C@H](/C=C/S(=O)(=O)c1ccccc1)CC(=O)O |  |
| 2.8% |  | O=C(O)C[C@@H](/C=C/S(=O)(=O)c1ccccc1)NC(=O)OCC1c2ccccc2-c2ccccc21 |  |
|  | inactive | C[C@H](NC(=O)OCc1ccccc1)C(=O)N[C@H](/C=C/S(=O)(=O)c1ccccc1)CC(=O)O |  |

The remaining lines, values behind:

| SMILES | Activity (Saccharomyces cerevisiae [1]) | inhibition (Caspase-3 (Homo sapiens)) | other results |
| --- | --- | --- | --- |
| CC[C@H](C)[C@H](NC(=O)OCc1ccccc1)C(=O)N[C@H](/C=C/S(C)(=O)=O)CC(=O)O | -3.3% |  |  |
| CC(=O)N[C@@H](CC(=O)O)C(=O)N[C@@H](CCC(=O)O)C(=O)N[C@H](C(=O)N[C@@H](CC(=O)O)C(=O)CCl)C(C)C |  |  | Activity (Saccharomyces cerevisiae [2]): 1.7% |
| CC(C)[C@H](NC(=O)OCC1c2ccccc2-c2ccccc21)C(=O)N[C@H](C(=O)N[C@H](/C=C/S(C)(=O)=O)CC(=O)O)C(C)C |  | inactive |  |
| CC[C@H](C)[C@H](NC(=O)OCc1ccccc1)C(=O)N[C@H](/C=C/S(=O)(=O)c1ccccc1)CC(=O)O | 1.9% |  |  |
| CC(C)[C@H](NC(=O)OCc1ccccc1)C(=O)N[C@H](/C=C/S(C)(=O)=O)CC(=O)O | -1% |  |  |
| CC[C@H](C)[C@H](NC(=O)OCC1c2ccccc2-c2ccccc21)C(=O)N[C@H](/C=C/S(=O)(=O)c1ccccc1)CC(=O)O |  | inactive |  |
| C[C@H](NC(=O)OCc1ccccc1)C(=O)N[C@H](/C=C/S(C)(=O)=O)CC(=O)O |  | inactive |  |
| CC(C)[C@H](NC(=O)OCC1c2ccccc2-c2ccccc21)C(=O)N[C@H](C(=O)N[C@H](/C=C/S(=O)(=O)c1ccccc1)CC(=O)O)C(C)C |  | inactive |  |
